What was measured:
[1] = tested on: Rattus norvegicus; experiment: Toxicity in Sprague-Dawley rat at 100 mg/kg, po once daily for 2 weeks; format: organism-based; details: in vivo, 336 h
Outline: (§1)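 Male Sprague Dawley rats, 6 weeks old (5 per group), were dosed orally once daily for 2 weeks at 100 or 1000 mg/kg as a suspension in 0.5% methylcellulose; controls received vehicle. Readouts: clinical observations, body weight, food consumption, ophthalmoscopy in week 2, and terminal necropsy, hematology, clinical chemistry, organ weights and histopathology. Plasma levels were measured 24 h post-dose on days 1, 5 and 10.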

[2] = tested on: Mus musculus; experiment: Ex vivo inhibition of SCD1 in C57BL/6J mouse eyelid assessed as residual activity at 100 mg/kg, po treated for 24 hrs followed by incubation with [14C]stearoyl-CoA substrate for 30 mins by TLC assay relative to control; format: organism-based
Outline: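 Male 6-week-old C57BL/6J mice dosed orally as a suspension in 0.5% methylcellulose. Liver or eyelid was taken 6 or 24 h later and homogenized in 100 mM Tris-HCl pH 7.4 with 0.25 M sucrose. S9 was obtained at 10,000 × g, 4 °C. S9 was incubated with [14C]stearoyl-CoA, NADH, MgCl2 and cytochrome b5 at room temperature, 10 min for liver and 30 min for eyelid. Lipids were saponified and run on AgNO3 TLC to quantify stearate and oleate. Result is % of vehicle control.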

[3] = target: T1, Acyl-CoA desaturase 1 (Mus musculus, UniProt P13516); experiment: Inhibition of mouse liver microsome SCD assessed as reduction in [3H]H2O production using stearoyl [9,10-3H]CoA as substrate in presence of NADH incubated for 30 mins by scintillation counting method; format: microsomes
T1 sequence (P13516 whole entry): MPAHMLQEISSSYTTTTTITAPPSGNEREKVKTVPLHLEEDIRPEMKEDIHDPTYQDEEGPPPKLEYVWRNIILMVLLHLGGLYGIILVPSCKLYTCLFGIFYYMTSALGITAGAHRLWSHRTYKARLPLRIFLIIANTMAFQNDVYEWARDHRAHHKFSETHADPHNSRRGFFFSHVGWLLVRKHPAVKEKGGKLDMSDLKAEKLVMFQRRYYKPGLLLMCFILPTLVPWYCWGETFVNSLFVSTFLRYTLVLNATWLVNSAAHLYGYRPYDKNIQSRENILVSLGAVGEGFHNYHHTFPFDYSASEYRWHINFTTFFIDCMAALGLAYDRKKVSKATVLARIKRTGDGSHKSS
Outline: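 Desaturation of [9,10-3H]stearoyl-CoA measured as released [3H]H2O. Water was separated from charcoal-adsorbed substrate by filtration and counted by scintillation. Remaining activity = (compound − background)/(control − background). DMSO wells served as control and pre-stopped wells as background. IC50 was interpolated from the two points bracketing 50%.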

[4] = Oral bioavailability in Sprague-Dawley rat at 10 mg/kg; format: ADME, organism-based; details: in vivo
Outline: (§2)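 Two male Sprague-Dawley rats per route, 10 mg/kg po and 1 mg/kg iv. Cmax, tmax, terminal-phase half-life and AUC0-inf were taken from plasma concentration–time curves. Bioavailability was derived from the po and iv data.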

[5] = Toxicity in Sprague-Dawley rat administered orally once daily for 2 weeks; format: organism-based; details: in vivo, po; outline: as §1
[6] = Cmax in Sprague-Dawley rat at 10 mg/kg, po; format: ADME, organism-based; parameters: dose 10 mg/kg, route oral; details: in vivo; outline: as §2
[7] = Tmax in C57BL/6J mouse at 10 mg/kg, po; format: ADME, organism-based; details: in vivo
Outline: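 Two male C57BL/6J mice per route, 10 mg/kg po and 1 mg/kg iv. Plasma concentration–time profiles gave Cmax, tmax, terminal half-life and AUC0-inf. Bioavailability was derived from the po and iv data.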

[8] = Metabolic stability in mouse liver S9 fraction after 1 hr; format: ADME, subcellular; details: read-out: Stability
[9] = tested on: Mus musculus; experiment: Antiobesity activity in high fat diet fed C57BL/6J mouse assessed as reduction in diet-induced body weight gain at 10 mg/kg, po administered as diet mixture for 43 days relative to control; format: functional; parameters: scale not given: the % may be the effect or the level left
Outline: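 C57BL/6J mice, individually housed, fed HFD for one month, then given HFD admixed with drug (0.0040% for 3 mg/kg/day, 0.0133% for 10 mg/kg/day) for 43 days, from 10 to 16 weeks of age. Chow-fed normal group as control. Body weight measured every 3–4 days. Mean ± SD, n=5–8. Dunnett's test versus HFD control.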

Activity [2]: 57%
IC50 [3]: 5.4 nM
bioavailability [4]: 16%
Cmax [6]: 8 µM
Tmax [7]: 1 h
remaining at 1 h [8]: 90%
Compound: CCCCc1ccccc1NCc1ccc(C(=O)Nc2nc(CC(=O)O)cs2)s1
Activity [1]: Non-Toxic
NOAEL at 336 h [5]: 100 mg/kg
Activity [9]: 6%
